Results from ChEMBL document CHEMBL1139342, “Antibacterial 5'-O-(N-dipeptidyl)-sulfamoyladenosines” (2009).
Where a SMILES comes first, the peptide text is derived from it. The star is where a group is joined. AspNHSO2(5'-O-Ado) = Nc1ncnc2c1ncn2[C@@H]1O[C@H](COS(=O)(=O)NC(=O)[C@H](CC(=O)O)N*)[C@@H](O)[C@H]1O

How the values were obtained:
Format in all cases: functional
Staphylococcus aureus [1] = test: Antibacterial activity against Staphylococcus aureus ATCC 25923 at 30 nmol after 16 to 20 hrs
Outline: (§1)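 Agar overlay diffusion assay: soft Mueller–Hinton agar (0.75% agar) seeded with bacteria poured over Mueller–Hinton agar (1.5% agar). Once set, 5 µL drops of compound in milliQ water were applied (30 nmol per drop, or 1.2 nmol for the reference compound) and allowed to dry. Plates were incubated at 37 °C for 16–20 h. Inhibition zone area was read in mm², triplicate per compound–dose.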

Escherichia coli [2] = test: Antibacterial activity against wild type Escherichia coli at 30 nmol after 16 to 20 hrs; outline: as §1
Enterococcus faecalis [3] = test: Antibacterial activity against Enterococcus faecalis ATCC 29212 at 30 nmol after 16 to 20 hrs; outline: as §1
Escherichia coli [4] = test: Antibacterial activity against Escherichia coli delta ABN mutant lacking peptidase A, B, N at 30 nmol after 16 to 20 hrs
Outline: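 Agar diffusion test. A soft Mueller–Hinton agar lawn (0.75% agar) seeded with bacteria was poured over Mueller–Hinton agar (1.5% agar). Once the agar set, 5 µL drops of compound in milliQ water (30 nmol per drop) were applied and left to dry. Plates were incubated at 37 °C for 16–20 h. Inhibition zone area was recorded in mm² as mean ± SD of triplicates.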

Escherichia coli [5] = test: Antibacterial activity against wild type Escherichia coli at 1.2 nmol after 16 to 20 hrs; outline: as §1
Enterococcus faecalis [6] = test: Antibacterial activity against Enterococcus faecalis ATCC 29212 at 1.2 nmol after 16 to 20 hrs; outline: as §1
Staphylococcus aureus [7] = test: Antibacterial activity against Staphylococcus aureus ATCC 25923 at 1.2 nmol after 16 to 20 hrs; outline: as §1

Row | Structure (SMILES) | inhibition zone (IZ) (Staphylococcus aureus [1]) [mm2] | inhibition zone (IZ) (Escherichia coli [2]) [mm2] | inhibition zone (IZ) (Enterococcus faecalis [3]) [mm2] | inhibition zone (IZ) (Escherichia coli [4]) [mm2] | inhibition zone (IZ) (Escherichia coli [5]) [mm2] | inhibition zone (IZ) (Enterococcus faecalis [6]) [mm2] | inhibition zone (IZ) (Staphylococcus aureus [7]) [mm2]
1 | C[C@H](N)C(=O)N[C@@H](Cc1c[nH]c2ccccc12)C(=O)NS(=O)(=O)OC[C@H]1O[C@@H](n2cnc3c(N)ncnc32)[C@H](O)[C@@H]1O | 0 | 0 | 0 |  |  |  | 
2 | Nc1ncnc2c1ncn2[C@@H]1O[C@H](COS(=O)(=O)NC(=O)[C@H](Cc2ccccc2)NC(=O)[C@@H](N)Cc2ccccc2)[C@@H](O)[C@H]1O | 0 | 18.4 | 26.8 | 19.6 |  |  | 
3 | CSCC[C@H](N)C(=O)N[C@@H](CC(C)C)C(=O)NS(=O)(=O)OC[C@H]1O[C@@H](n2cnc3c(N)ncnc32)[C@H](O)[C@@H]1O | 0 | 0 | 33.3 |  |  |  | 
4 | CC(C)C[C@H](NC(=O)[C@@H](N)CCCCN)C(=O)NS(=O)(=O)OC[C@H]1O[C@@H](n2cnc3c(N)ncnc32)[C@H](O)[C@@H]1O | 0 | 0 | 0 |  |  |  | 
5 | Nc1ncnc2c1ncn2[C@@H]1O[C@H](COS(=O)(=O)NC(=O)[C@@H](N)Cc2ccccc2)[C@@H](O)[C@H]1O [PHESA] | 0 | 38.5 | 40.4 | 52.7 |  |  | 
6 | CSCC[C@H](NC(=O)[C@@H](N)CCSC)C(=O)NS(=O)(=O)OC[C@H]1O[C@@H](n2cnc3c(N)ncnc32)[C@H](O)[C@@H]1O | 0 | 0 | 83.9 |  |  |  | 
7 | Nc1ncnc2c1ncn2[C@@H]1O[C@H](COS(=O)(=O)NC(=O)[C@H](Cc2c[nH]c3ccccc23)NC(=O)[C@@H]2CCCN2)[C@@H](O)[C@H]1O | 0 | 0 | 0 |  |  |  | 
8 | CSCC[C@H](NC(=O)[C@@H]1CCCN1)C(=O)NS(=O)(=O)OC[C@H]1O[C@@H](n2cnc3c(N)ncnc32)[C@H](O)[C@@H]1O | 0 | 0 | 0 |  |  |  | 
9 | CSCC[C@H](N)C(=O)N[C@@H](C)C(=O)NS(=O)(=O)OC[C@H]1O[C@@H](n2cnc3c(N)ncnc32)[C@H](O)[C@@H]1O | 59 | 26.8 | 76.1 | 0 |  |  | 
10 | C[C@H](N)C(=O)NS(=O)(=O)OC[C@H]1O[C@@H](n2cnc3c(N)ncnc32)[C@H](O)[C@@H]1O [ALASA] | 35 | 46.3 | 44.7 | 42.3 |  |  | 
11 | CSCC[C@H](N)C(=O)N[C@@H](Cc1c[nH]c2ccccc12)C(=O)NS(=O)(=O)OC[C@H]1O[C@@H](n2cnc3c(N)ncnc32)[C@H](O)[C@@H]1O | 0 | 0 | 0 |  |  |  | 
12 | C/C(=C\C(=O)OCCCCCCCCC(=O)O)C[C@@H]1OC[C@H](C[C@@H]2O[C@H]2[C@@H](C)[C@H](C)O)[C@@H](O)[C@H]1O [MUPIROCIN] | >490.93 | 38.5 | 89.4 | 52.7 |  |  | 
13 | CSCC[C@H](N)C(=O)N[C@@H](CC(=O)O)C(=O)NS(=O)(=O)OC[C@H]1O[C@@H](n2cnc3c(N)ncnc32)[C@H](O)[C@@H]1O | 0 | 12.6 | 63.7 | 31.5 |  |  | 
14 | NCCCC[C@H](N)C(=O)N[C@@H](Cc1c[nH]c2ccccc12)C(=O)NS(=O)(=O)OC[C@H]1O[C@@H](n2cnc3c(N)ncnc32)[C@H](O)[C@@H]1O | 0 | 0 | 0 |  |  |  | 
15 | Nc1ncnc2c1ncn2[C@@H]1O[C@H](COS(=O)(=O)NC(=O)[C@@H](N)CC(=O)O)[C@@H](O)[C@H]1O | 0 | 26.8 | 21.3 | 28.3 |  |  | 
16 | CSCC[C@H](N)C(=O)NS(=O)(=O)OC[C@H]1O[C@@H](n2cnc3c(N)ncnc32)[C@H](O)[C@@H]1O | 18.7 | 26.8 | 0 | 40.4 |  |  | 
17 | C[C@H](N)C(=O)N[C@@H](C)C(=O)NS(=O)(=O)OC[C@H]1O[C@@H](n2cnc3c(N)ncnc32)[C@H](O)[C@@H]1O | 0 | 25.3 | 56.9 | 0 |  |  | 
18 | CSCC[C@H](N)C(=O)N[C@@H](CCCNC(=N)N)C(=O)N[C@H](C(=O)NCC(=O)N[C@@H](CC(N)=O)C(=O)N[C@@H](C)C(=O)N[C@@H](CC(=O)O)C(=O)NS(=O)(=O)OC[C@H]1O[C@@H](n2cnc3c(N)ncnc32)[C@H](O)[C@@H]1O)[C@@H](C)O (H-MRTGNA-{AspNHSO2(5'-O-Ado)}) |  |  |  |  | 46.7 | 0 | 0
19 | CC(C)C[C@H](NC(=O)[C@@H](N)CCC(=O)O)C(=O)NS(=O)(=O)OC[C@H]1O[C@@H](n2cnc3c(N)ncnc32)[C@H](O)[C@@H]1O | 0 | 0 | 0 |  |  |  | 
20 | C[C@H](NC(=O)[C@@H]1CCCN1)C(=O)NS(=O)(=O)OC[C@H]1O[C@@H](n2cnc3c(N)ncnc32)[C@H](O)[C@@H]1O | 0 | 18.4 | 0 | 0 |  |  | 
21 | Nc1ncnc2c1ncn2[C@@H]1O[C@H](COS(=O)(=O)NC(=O)[C@@H](N)Cc2c[nH]c3ccccc23)[C@@H](O)[C@H]1O | 0 | 0 | 0 |  |  |  | 
22 | CC(C)C[C@H](NC(=O)[C@H](C)N)C(=O)NS(=O)(=O)OC[C@H]1O[C@@H](n2cnc3c(N)ncnc32)[C@H](O)[C@@H]1O | 0 | 0 | 24.2 |  |  |  | 
23 | CSCC[C@H](NC(=O)[C@H](C)N)C(=O)NS(=O)(=O)OC[C@H]1O[C@@H](n2cnc3c(N)ncnc32)[C@H](O)[C@@H]1O | 0 | 0 | 0 |  |  |  | 
24 | CC(C)C[C@H](NC(=O)[C@@H]1CCCN1)C(=O)NS(=O)(=O)OC[C@H]1O[C@@H](n2cnc3c(N)ncnc32)[C@H](O)[C@@H]1O | 0 | 0 | 0 |  |  |  | 
25 | CC(C)C[C@H](N)C(=O)NS(=O)(=O)OC[C@H]1O[C@@H](n2cnc3c(N)ncnc32)[C@H](O)[C@@H]1O [LEUSA] | 0 | 25.4 | 26.9 | 66 |  |  | 
